Measured values: ChEMBL document CHEMBL1944524, “Synthesis and structure-activity relationship of 5-pyridazin-3-one phenoxypiperidines as potent, selective histamine H(3) receptor inverse agonists” (Bioorg Med Chem Lett, 2012)
Activity calls are given as the source filed them. The calls are words filed in the database; no cut-off is given here.

How the values were obtained:
Salmonella typhimurium [1] = assay: Genotoxicity against Salmonella Typhimurium TA1537 by Ames test in the absence of rat liver S9 fraction; format: toxicity, organism-based; details: salmonella enterica subsp. enterica serovar typhimurium
[2] = Genotoxicity against mouse lymphocytes by micronuclei test in the presence of rat liver S9 fraction; format: toxicity, Lymphocyte
[3] = Genotoxicity against mouse lymphocytes by micronuclei test in the absence of rat liver S9 fraction; format: toxicity, cell-based; details: lymphocyte
[4] = Half life in rat at 1 mg/kg, iv; format: ADME, organism-based; design: dose 1 mg/kg, route intravenous; details: in vivo
In short: (§1)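 Rat PK study, dosed 1 mg/kg iv plus 10 or 5 mg/kg po. iv vehicle 3% DMSO, 30% solutol, 67% phosphate buffered saline; oral vehicle 50% Tween 80, 40% propylene carbonate, 10% propylene glycol.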

[5] = Volume of distribution in rat at 1 mg/kg, iv; format: ADME, organism-based; design: dose 1 mg/kg, route intravenous; details: in vivo; in short: as §1
[6] = Clearance in rat at 1 mg/kg, iv; format: ADME, organism-based; design: dose 1 mg/kg, route intravenous; details: in vivo; in short: as §1
[7] = Cmax in rat at 10 mg/kg, po; format: ADME, organism-based; design: dose 10 mg/kg, route oral; details: in vivo; in short: as §1
[8] = Tmax in rat at 10 mg/kg, po; format: ADME, organism-based; design: dose 10 mg/kg, route oral; details: in vivo; in short: as §1
[9] = Oral bioavailability in rat at 10 mg/kg; format: ADME, organism-based; details: in vivo; in short: as §1
[10] = AUC in rat at 10 mg/kg, po; format: ADME, organism-based; design: dose 10 mg/kg, route oral; details: plasma; in short: as §1
[11] = Ratio of drug level in brain to plasma in rat at 10 mg/kg, ip after 6 hrs; format: ADME, organism-based; design: dose 10 mg/kg, route intraperitoneal; details: read-out: BPR
In short: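 Brain and plasma levels measured in rat 6 h after a 10 mg/kg ip dose; value is brain/plasma ratio.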

Rattus norvegicus [12] = assay: Inhibition of RAMH-induced water drinking in ip dosed rat dipsogenia model; format: functional
In short: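 Rat dipsogenia model: water drinking induced by H3 agonist R-alpha-methylhistamine; test article given ip beforehand; inhibition of drinking measured and ED50 (mg/kg) derived.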

Rattus norvegicus [13] = assay: Wake promoting activity in Sprague-Dawley rat EEG/EMG sleep-wake model assessed as slow-wave sleep onset time at 1 mg/kg, ip after 4 hrs (reference value: 34.9 +/- 5.1 mins); format: functional; details: route intraperitoneal
In short: (§2)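 Male Sprague Dawley rats surgically implanted for chronic EEG and EMG recording; test agent given ip, vehicle group as control; n = 6-7/group. […] Mean + SEM; Dunnett's test versus vehicle.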

Rattus norvegicus [14] = assay: Wake promoting activity in Sprague-Dawley rat EEG/EMG sleep-wake model assessed as slow-wave sleep onset time at 3 mg/kg, ip after 4 hrs (reference value: 34.9 +/- 5.1 mins); format: functional; details: route intraperitoneal; in short: as §2
Rattus norvegicus [15] = assay: Wake promoting activity in Sprague-Dawley rat EEG/EMG sleep-wake model assessed as increase in wake time at 10 mg/kg, ip after 4 hrs; format: functional; details: route intraperitoneal
In short: (§3)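 Male Sprague Dawley rats surgically implanted for chronic EEG/EMG recording; ip dosing during normal quiet period; cumulative wake time over 4 h post dose vs vehicle; n = 6-7/group, mean + SEM, Dunnett's test vs vehicle.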

Rattus norvegicus [16] = assay: Wake promoting activity in Sprague-Dawley rat EEG/EMG sleep-wake model assessed as increase in wake time at 30 mg/kg, ip after 4 hrs; format: functional; details: route intraperitoneal; in short: as §3
Rattus norvegicus [17] = assay: Wake promoting activity in Sprague-Dawley rat EEG/EMG sleep-wake model assessed as maximum cumulative wake time at 30 mg/kg, ip at 6 hrs; format: functional; details: route intraperitoneal
Rattus norvegicus [18] = assay: Wake promoting activity in Sprague-Dawley rat EEG/EMG sleep-wake model assessed as maximum cumulative wake time at 30 mg/kg, ip up to 17 hrs; format: functional, organism-based; design: dose 30 mg/kg
Rattus norvegicus [19] = assay: Wake promoting activity in Sprague-Dawley rat EEG/EMG sleep-wake model assessed as increase in wake time at 30 mg/kg, ip after 4 hrs relative to control; format: functional; details: route intraperitoneal; in short: as §2
Rattus norvegicus [20] = assay: Toxicity in Sprague-Dawley rat assessed as hypersomnolence at 1 to 30 mg/kg, ip after 4 hrs; format: organism-based; design: dose 1-30 mg/kg, route intraperitoneal; details: in vivo
Histamine H3 receptor [21] = molecular target: Histamine H3 receptor (Rattus norvegicus, UniProt Q9QYN8); assay: Displacement of [3H]N-alpha-methylhistamine from rat histamine H3 receptor expressed in CHO cells; format: cell-based
Histamine H3 receptor [22] = molecular target: T1, Histamine H3 receptor (Homo sapiens, UniProt Q9Y5N1); assay: Displacement of [3H]N-alpha-methylhistamine from human histamine H3 receptor expressed in CHO cells; format: cell-based
[23] = molecular target: Voltage-gated inwardly rectifying potassium channel KCNH2 (Homo sapiens, UniProt Q12809); assay: Inhibition of human ERG by patch clamp assay
[24] = Half life in human liver microsomes; format: ADME, Microsome
In short: (§4)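 Stability in liver microsomes from rat, dog or human; half-life (min) determined.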

[25] = Half life in rat liver microsomes; format: ADME, Microsome; in short: as §4
[26] = Half life in dog liver microsomes; format: ADME, Canis lupus familiaris, Microsome; in short: as §4
[27] = Inhibition of cytochrome P450; format: ADME
In short: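 CYP inhibition assessed against 5 CYP isoforms; IC50 determined.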

[28] = molecular target: Histamine H1 receptor (Homo sapiens) (UniProt P35367); assay: Inhibition of human histamine H1 receptor at 10 uM
In short: (§5)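 Selectivity screen against human H1, H2 and H4 receptors; percent inhibition at 10 µM.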

[29] = molecular target: Histamine H2 receptor (Homo sapiens) (UniProt P25021); assay: Inhibition of human histamine H2 receptor at 10 uM; in short: as §5
[30] = molecular target: Histamine H4 receptor (Homo sapiens) (UniProt Q9H3N8); assay: Inhibition of human histamine H4 receptor at 10 uM; in short: as §5
Histamine H3 receptor [31] = molecular target: T1, Histamine H3 receptor; assay: Inverse agonist activity at human histamine H3 histamine receptor by [35S]GTPgammaS binding assay; format: functional
In short: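 Functional assay measuring [35S]GTPγS binding at the human H3 receptor. Inverse agonist potency is reported as an EC50.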

[32] = Inhibition of alpha-adrenergic receptor at 10 uM
In short: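 Broad panel of 101 GPCRs, ion channels and enzymes; percent inhibition at 10 µM.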

[33] = Aqueous solubility of the compound at pH 2; format: physicochemical; details: buffer
In short: (§6)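 Water solubility measured at pH 2 and at pH 7.4, in […].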

[34] = Aqueous solubility of the compound at pH 7.4; format: physicochemical; details: buffer; in short: as §6
[35] = Apparent permeability of the compound across human Caco2 cells; format: ADME, cell-based; details: Caco-2
In short: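 Caco-2 monolayer permeability; apparent permeability (Papp, cm/s) reported.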

[36] = Plasma protein binding in rat; format: ADME, cell-free; details: read-out: PPB (converted)
In short: (§7)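 In vitro binding to plasma proteins of rat, dog and human; percent bound.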

[37] = Plasma protein binding in dog; format: ADME, cell-free, Canis lupus familiaris; details: read-out: PPB (converted); in short: as §7
[38] = Plasma protein binding in human; format: ADME, cell-free; details: read-out: PPB (converted); in short: as §7
Salmonella typhimurium [39] = assay: Genotoxicity against Salmonella Typhimurium TA98 by Ames test in the presence of rat liver S9 fraction; format: toxicity, organism-based; details: salmonella enterica subsp. enterica serovar typhimurium
Salmonella typhimurium [40] = assay: Genotoxicity against Salmonella Typhimurium TA100 by Ames test in the presence of rat liver S9 fraction; format: toxicity, organism-based; details: salmonella enterica subsp. enterica serovar typhimurium
Salmonella typhimurium [41] = assay: Genotoxicity against Salmonella Typhimurium TA102 by Ames test in the presence of rat liver S9 fraction; format: toxicity, organism-based; details: salmonella enterica subsp. enterica serovar typhimurium
Salmonella typhimurium [42] = assay: Genotoxicity against Salmonella Typhimurium TA1535 by Ames test in the presence of rat liver S9 fraction; format: toxicity, organism-based; details: salmonella enterica subsp. enterica serovar typhimurium
Salmonella typhimurium [43] = assay: Genotoxicity against Salmonella Typhimurium TA1537 by Ames test in the presence of rat liver S9 fraction; format: toxicity, organism-based; details: salmonella enterica subsp. enterica serovar typhimurium
Salmonella typhimurium [44] = assay: Genotoxicity against Salmonella Typhimurium TA98 by Ames test in the absence of rat liver S9 fraction; format: toxicity, organism-based; details: salmonella enterica subsp. enterica serovar typhimurium
Salmonella typhimurium [45] = assay: Genotoxicity against Salmonella Typhimurium TA100 by Ames test in the absence of rat liver S9 fraction; format: toxicity, organism-based; details: salmonella enterica subsp. enterica serovar typhimurium
Salmonella typhimurium [46] = assay: Genotoxicity against Salmonella Typhimurium TA102 by Ames test in the absence of rat liver S9 fraction; format: toxicity, organism-based; details: salmonella enterica subsp. enterica serovar typhimurium
Salmonella typhimurium [47] = assay: Genotoxicity against Salmonella Typhimurium TA1535 by Ames test in the absence of rat liver S9 fraction; format: toxicity, organism-based; details: salmonella enterica subsp. enterica serovar typhimurium
[48] = Oral bioavailability in rat; format: ADME, organism-based; details: in vivo; in short: as §1
[49] = Cmax in po dosed rat; format: ADME, organism-based; design: route oral; details: in vivo
[50] = AUC in po dosed rat; format: ADME, organism-based; details: plasma
Rattus norvegicus [51] = assay: Cmax in po dosed rat assessed as 5-[4-(1-cyclobutyl-piperidin-4-yloxy)-phenyl]-6-methyl-2H-pyridazin-3-one level; format: ADME, organism-based; design: route oral; details: in vivo
Rattus norvegicus [52] = assay: AUC in po dosed rat assessed as 5-[4-(1-cyclobutyl-piperidin-4-yloxy)-phenyl]-6-methyl-2H-pyridazin-3-one level; format: ADME, organism-based, Plasma; details: in vivo

T1 sequence (Q9Y5N1 whole entry): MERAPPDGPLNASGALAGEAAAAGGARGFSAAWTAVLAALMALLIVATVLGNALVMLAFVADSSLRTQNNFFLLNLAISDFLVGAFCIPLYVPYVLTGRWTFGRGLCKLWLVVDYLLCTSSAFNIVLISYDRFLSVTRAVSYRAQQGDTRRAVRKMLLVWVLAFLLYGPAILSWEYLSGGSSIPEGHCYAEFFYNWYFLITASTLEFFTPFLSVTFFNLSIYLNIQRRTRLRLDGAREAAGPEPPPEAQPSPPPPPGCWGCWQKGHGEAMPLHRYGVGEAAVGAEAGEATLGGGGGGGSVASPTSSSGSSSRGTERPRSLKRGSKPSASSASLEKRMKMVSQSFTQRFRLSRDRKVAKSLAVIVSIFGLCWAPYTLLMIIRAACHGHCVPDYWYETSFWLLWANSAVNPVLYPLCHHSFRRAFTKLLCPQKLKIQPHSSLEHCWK
Histamine H3 receptor (Rattus norvegicus, UniProt Q9QYN8), sequence (Q9QYN8 whole entry): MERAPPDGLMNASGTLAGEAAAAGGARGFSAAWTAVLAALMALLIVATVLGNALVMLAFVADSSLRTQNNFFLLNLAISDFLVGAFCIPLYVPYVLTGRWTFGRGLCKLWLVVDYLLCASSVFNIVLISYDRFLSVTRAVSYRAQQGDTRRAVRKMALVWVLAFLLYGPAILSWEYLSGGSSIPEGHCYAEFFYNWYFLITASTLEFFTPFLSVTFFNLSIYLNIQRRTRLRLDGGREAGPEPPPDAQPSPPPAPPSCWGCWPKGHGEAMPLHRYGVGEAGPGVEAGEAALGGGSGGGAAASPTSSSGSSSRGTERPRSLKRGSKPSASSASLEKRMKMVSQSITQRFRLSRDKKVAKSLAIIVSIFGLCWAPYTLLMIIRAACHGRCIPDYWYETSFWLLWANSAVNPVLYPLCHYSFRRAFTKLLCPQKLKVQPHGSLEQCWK
Histamine H2 receptor (Homo sapiens), sequence (P25021 whole entry): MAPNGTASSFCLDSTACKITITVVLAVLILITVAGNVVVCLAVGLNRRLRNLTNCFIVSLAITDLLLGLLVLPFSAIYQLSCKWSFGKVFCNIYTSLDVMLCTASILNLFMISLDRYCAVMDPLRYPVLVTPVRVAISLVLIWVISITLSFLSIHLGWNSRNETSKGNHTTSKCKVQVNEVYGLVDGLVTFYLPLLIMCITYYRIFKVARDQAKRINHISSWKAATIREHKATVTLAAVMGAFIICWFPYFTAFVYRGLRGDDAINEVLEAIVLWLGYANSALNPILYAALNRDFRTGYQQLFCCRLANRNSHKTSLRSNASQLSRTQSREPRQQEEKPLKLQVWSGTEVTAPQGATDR
Voltage-gated inwardly rectifying potassium channel KCNH2, sequence (Q12809 whole entry): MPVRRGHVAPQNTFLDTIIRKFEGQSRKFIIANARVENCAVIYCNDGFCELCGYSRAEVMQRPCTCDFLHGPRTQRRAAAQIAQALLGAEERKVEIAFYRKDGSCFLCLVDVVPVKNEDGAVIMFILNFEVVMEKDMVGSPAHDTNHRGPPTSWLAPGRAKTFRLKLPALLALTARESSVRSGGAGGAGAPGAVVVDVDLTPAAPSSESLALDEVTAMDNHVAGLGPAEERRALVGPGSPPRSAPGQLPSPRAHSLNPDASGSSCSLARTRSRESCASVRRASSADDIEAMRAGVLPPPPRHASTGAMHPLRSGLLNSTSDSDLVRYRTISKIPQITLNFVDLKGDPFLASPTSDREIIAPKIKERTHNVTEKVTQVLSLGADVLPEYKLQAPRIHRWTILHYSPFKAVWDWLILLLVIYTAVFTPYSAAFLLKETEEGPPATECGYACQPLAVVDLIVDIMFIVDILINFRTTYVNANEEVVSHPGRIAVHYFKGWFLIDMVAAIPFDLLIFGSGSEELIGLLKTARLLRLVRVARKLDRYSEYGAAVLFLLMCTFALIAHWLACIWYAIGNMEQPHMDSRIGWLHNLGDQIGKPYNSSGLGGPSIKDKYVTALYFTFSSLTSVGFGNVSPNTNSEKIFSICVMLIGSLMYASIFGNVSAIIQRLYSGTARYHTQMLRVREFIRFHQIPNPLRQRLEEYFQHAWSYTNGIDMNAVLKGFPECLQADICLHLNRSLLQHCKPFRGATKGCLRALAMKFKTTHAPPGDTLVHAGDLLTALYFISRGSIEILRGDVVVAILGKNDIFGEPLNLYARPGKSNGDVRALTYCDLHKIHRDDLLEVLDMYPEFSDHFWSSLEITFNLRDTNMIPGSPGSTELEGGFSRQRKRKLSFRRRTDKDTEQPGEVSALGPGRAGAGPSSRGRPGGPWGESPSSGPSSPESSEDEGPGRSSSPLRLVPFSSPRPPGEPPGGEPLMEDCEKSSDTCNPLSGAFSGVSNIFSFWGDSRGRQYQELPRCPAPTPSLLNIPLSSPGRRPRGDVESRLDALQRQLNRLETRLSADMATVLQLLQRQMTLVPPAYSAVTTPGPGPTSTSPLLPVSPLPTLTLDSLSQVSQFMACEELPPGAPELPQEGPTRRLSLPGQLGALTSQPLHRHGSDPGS
Histamine H1 receptor (Homo sapiens), sequence (P35367 whole entry): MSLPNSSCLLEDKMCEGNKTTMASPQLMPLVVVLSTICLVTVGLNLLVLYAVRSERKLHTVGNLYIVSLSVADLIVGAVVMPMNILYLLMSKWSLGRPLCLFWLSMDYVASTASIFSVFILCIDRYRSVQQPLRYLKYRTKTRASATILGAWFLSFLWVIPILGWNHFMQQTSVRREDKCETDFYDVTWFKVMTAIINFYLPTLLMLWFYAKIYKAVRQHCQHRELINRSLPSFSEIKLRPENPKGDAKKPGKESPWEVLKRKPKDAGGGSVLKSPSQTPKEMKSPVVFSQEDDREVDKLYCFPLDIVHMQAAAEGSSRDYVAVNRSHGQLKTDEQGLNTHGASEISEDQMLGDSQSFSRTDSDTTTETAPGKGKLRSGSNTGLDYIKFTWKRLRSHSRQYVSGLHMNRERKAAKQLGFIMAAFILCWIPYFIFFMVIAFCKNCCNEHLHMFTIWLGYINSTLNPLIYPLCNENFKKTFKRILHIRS
Histamine H4 receptor (Homo sapiens), sequence (Q9H3N8 whole entry): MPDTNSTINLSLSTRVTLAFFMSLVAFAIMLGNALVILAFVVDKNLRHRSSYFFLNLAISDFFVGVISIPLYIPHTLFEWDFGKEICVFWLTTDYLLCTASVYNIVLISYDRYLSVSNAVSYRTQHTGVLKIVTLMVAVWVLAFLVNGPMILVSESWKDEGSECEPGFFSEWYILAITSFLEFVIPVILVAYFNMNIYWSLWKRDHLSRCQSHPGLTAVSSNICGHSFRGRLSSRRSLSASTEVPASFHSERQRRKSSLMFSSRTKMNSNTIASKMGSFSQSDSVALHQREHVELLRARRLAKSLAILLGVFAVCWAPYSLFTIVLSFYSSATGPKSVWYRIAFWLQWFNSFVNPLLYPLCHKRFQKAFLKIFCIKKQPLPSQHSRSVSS

In the case of Cc1n[nH]c(=O)cc1-c1ccc(OC2CCN(C3CCC3)CC2)cc1, the Activity (Salmonella typhimurium [1]) is reported as “Non-toxic”, the Activity [2] is reported as “Non-toxic” and the Activity [3] is reported as “Non-toxic”. It also gave a half-life [4] of 90 min, a Vd [5] of 3.4 L/kg and a clearance [6] of 25 mL/min/kg. For the same compound, the Cmax [7] was 673 ng/mL, the Tmax [8] was 1 h and the bioavailability [9] was 68%. For the same compound, the AUC [10] was 4870 ng·h/mL, the Kp at 6 h [11] was 2.3 and the ED50 (Rattus norvegicus [12]) was 0.02 mg/kg. The Time (Rattus norvegicus [13]) was 35.3 min, the Time (Rattus norvegicus [14]) was 45 min and the Time (Rattus norvegicus [15]) was 167 min. For the same compound, the Time (Rattus norvegicus [16]) was 226 min, the Time (Rattus norvegicus [17]) was 163 min and the Activity (Rattus norvegicus [18]) was “Active”. For the same compound, the Activity (Rattus norvegicus [19]) was 178%, the Activity (Rattus norvegicus [20]) was “Non-toxic” and the Ki (Histamine H3 receptor [21]) was 6 nM. It also gave a Ki (Histamine H3 receptor [22]) of 5 nM, an IC50 [23] of 7 µM and a half-life [24] of over 40 min. It also gave a half-life [25] of over 40 min, a half-life [26] of over 40 min and an IC50 [27] of over 30 µM. For the same compound, the inhibition [28] was under 20%, the inhibition [29] was under 20% and the inhibition [30] was under 20%. The EC50 (Histamine H3 receptor [31]) was 1.1 nM, the inhibition [32] was over 50% and the solubility [33] was over 140 µg/mL. The solubility [34] was over 140 µg/mL, the Papp [35] was 14.9 ×10⁻⁶ cm/s and the fraction unbound [36] was 0.46. For the same compound, the fraction unbound [37] was 0.57, the fraction unbound [38] was 0.42 and the Activity (Salmonella typhimurium [39]) was “Non-toxic”. For the same compound, the Activity (Salmonella typhimurium [40]) was “Non-toxic”, the Activity (Salmonella typhimurium [41]) was “Non-toxic” and the Activity (Salmonella typhimurium [42]) was “Non-toxic”. For the same compound, the Activity (Salmonella typhimurium [43]) was “Non-toxic”, the Activity (Salmonella typhimurium [44]) was “Non-toxic” and the Activity (Salmonella typhimurium [45]) was “Non-toxic”. The Activity (Salmonella typhimurium [46]) was “Non-toxic” and the Activity (Salmonella typhimurium [47]) was “Non-toxic”.
Compound Cc1nn(C)c(=O)cc1-c1ccc(OC2CCN(C3CCC3)CC2)cc1 has a Ki (Histamine H3 receptor [21]) of 8 nM, a bioavailability [48] of 19% and a Ki (Histamine H3 receptor [22]) of 4 nM. The half-life [24] was over 40 min, the half-life [25] was over 40 min and the half-life [26] was over 40 min. The IC50 [27] was over 30 µM, the Cmax [49] was 107 ng/mL and the AUC [50] was 337 ng·h/mL. The Cmax (Rattus norvegicus [51]) was 68 ng/mL and the AUC (Rattus norvegicus [52]) was 320 ng·h/mL.
